Experimental data gathered from unrelated publications.
Lines come from different studies, so protocols differ. Converted amounts (≈) assume the structure as drawn.

`Cc1n[nH]c2ccc3nc(-c4ccc(C(=O)NCCN(C)C)cc4)c4c(c3c12)CCCC4` gave a GI50 of 1.78 µM (22Rv1; cell growth or viability; 72 h).
With `O=C(NCc1cn(Cc2ccc(Cl)cc2)nn1)Nc1ccccc1Br` the viability was 90.7% (NCI-H1299; cell growth or viability, CCK-8; 50 µM, 72 h).
`COc1ccc(NC(=O)NCc2cn(Cc3ccc(Br)cc3)nn2)cc1` gave a viability of 91.9% (NCI-H1299; cell growth or viability, CCK-8; 50 µM, 72 h).
With `Cc1ccc(N=Nc2c(N)nn3c(-c4ccc(C)cc4)cc(-c4ccc(OCc5ccccc5)cc4)nc23)cc1` the MBC was 62.5 µg/mL (≈ 119 µM) (Enterobacter cloacae; microbial killing; ATCC23355).
For `COc1ccc(NC(=O)Nc2ccc(-c3cn(Cc4ccc(C)cc4)nn3)cc2)cc1`, the viability was 104% (NCI-H1299; cell growth or viability, CCK-8; 50 µM, 72 h).
For `O=C(Nc1ccc(Cl)cc1)Nc1ccc(-c2cn(Cc3ccc(Br)cc3)nn2)cc1`, the viability was 89.9% (NCI-H1299; cell growth or viability, CCK-8; 50 µM, 72 h).
The MBC of `COc1ccc(N=Nc2c(N)nn3c(-c4ccc(C)cc4)cc(-c4ccc(OCc5ccccc5)cc4)nc23)cc1` is reported as 125 µg/mL (≈ 231 µM) (Enterobacter cloacae; microbial killing; ATCC23355).
For `CC(C)(C)c1cc(NC(=O)Nc2ccc(-c3cn4c(n3)sc3cc(OCCN5CCOCC5)ccc34)cc2)no1`, the GI50 was > 10 µM (22Rv1; cell growth or viability; 72 h).
For `Cc1ccc(-c2cc(-c3ccc(OCc4ccccc4)cc3)nc3c(N=Nc4ccc(F)cc4)c(N)nn23)cc1`, the MBC was 125 µg/mL (≈ 236 µM) (Enterobacter cloacae; microbial killing; ATCC23355).
With `COc1ccc(NC(=O)Nc2cccc(-c3cn(Cc4ccc(Br)cc4)nn3)c2)cc1` the viability was 151% (NCI-H1299; cell growth or viability, CCK-8; 50 µM, 72 h).
With `O=C(NCc1cn(Cc2ccc(Br)cc2)nn1)Nc1ccccc1Br` the viability was 89.2% (NCI-H1299; cell growth or viability, CCK-8; 50 µM, 72 h).
`Nc1nn2c(-c3ccco3)cc(-c3ccc(OCc4ccccc4)cc3)nc2c1N=Nc1ccc(F)cc1` gave an MBC of 62.5 µg/mL (≈ 124 µM) (Enterobacter cloacae; microbial killing; ATCC23355).
`Cc1ccc2[nH]nc(-c3nnc(Nc4ccc(Br)cc4)s3)c2c1` has an MIC of 257 µg/mL (≈ 664 µM) (Serratia marcescens; microbial growth; ATCC8100).
`COc1ccc(NC(=O)Nc2ccc(-c3cn(Cc4ccc(Cl)cc4)nn3)cc2)cc1` has a viability of 97.9% (NCI-H1299; cell growth or viability, CCK-8; 50 µM, 72 h).
The MIC of `Cc1ccc2[nH]nc(-c3nnc(Nc4ccc(O)cc4)s3)c2c1` is reported as 62.8 µg/mL (≈ 194 µM) (Serratia marcescens; microbial growth; ATCC8100).
The viability of `O=C(Nc1ccc(-c2cn(Cc3ccc(Cl)cc3)nn2)cc1)Nc1ccccc1Br` is reported as 109% (NCI-H1299; cell growth or viability, CCK-8; 50 µM, 72 h).
For `Cc1n[nH]c2ccc3nc(-c4ccc(C(=O)NCCN(C)C)cc4)c4c(c3c12)CCCCC4`, the GI50 was 7.15 µM (22Rv1; cell growth or viability; 72 h).
The MIC of `CC[C@H]1OC(=O)[C@H](C)[C@@H](O[C@H]2C[C@@](C)(OC)[C@@H](O)[C@H](C)O2)[C@H](C)[C@@H](O[C@@H]2O[C@H](C)C[C@H](N(C)C)[C@H]2O)[C@](C)(O)C[C@@H](C)CN(C)[C@H](C)[C@@H](O)[C@]1(C)O` is reported as < 98 µg/mL (Serratia marcescens; microbial growth; ATCC8100).
For `COc1ccc(NC(=O)Nc2ccc(-c3cn(Cc4ccc(Br)cc4)nn3)cc2)cc1`, the viability was 106% (NCI-H1299; cell growth or viability, CCK-8; 50 µM, 72 h).
